Measured values published in ChEMBL document CHEMBL5678815 (Clin Cancer Res, 2017).
Active and inactive are the calls of the source. No cut-off for these calls is given here.

Columns and labels:
[1] = target: Atypical kinase COQ8B, mitochondrial (Homo sapiens) (UniProt Q96D53); experiment: Inhibition of human ADCK4 assessed as remaining activity at 1 uM by ATP-competition binding assay relative to control
In short: (§1)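 KINOMEscan ATP-site-dependent competition binding panel of 395 human kinases, with compound tested at 1 μM. Binding is reported as remaining signal relative to control.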

[2] = target: Calcium/calmodulin-dependent protein kinase type 1D (Homo sapiens) (UniProt Q8IU85); experiment: Inhibition of human CAMK1D assessed as remaining activity at 1 uM by ATP-competition binding assay relative to control; in short: as §1
[3] = target: Calcium/calmodulin-dependent protein kinase type IV (Homo sapiens) (UniProt Q16566); experiment: Inhibition of human CAMK4 assessed as remaining activity at 1 uM by ATP-competition binding assay relative to control; in short: as §1
[4] = target: Calcium/calmodulin-dependent protein kinase kinase 2 (Homo sapiens) (UniProt Q96RR4); experiment: Inhibition of human CAMKK2 assessed as remaining activity at 1 uM by ATP-competition binding assay relative to control; in short: as §1
[5] = target: Macrophage colony-stimulating factor 1 receptor (Homo sapiens) (UniProt P07333); experiment: Inhibition of human CSF1R assessed as remaining activity at 1 uM by ATP-competition binding assay relative to control; in short: as §1
[6] = target: Casein kinase I isoform gamma-2 (Homo sapiens) (UniProt P78368); experiment: Inhibition of human CSNK1G2 assessed as remaining activity at 1 uM by ATP-competition binding assay relative to control; in short: as §1
[7] = tested on: Fibroblast growth factor receptor 3 (Homo sapiens), P22607 [G697C]; experiment: Inhibition of human FGFR3 G697C mutant assessed as remaining activity at 1 uM by ATP-competition binding assay relative to control
In short: (§2)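 Single-point profiling at 1μM in an ATP-site-dependent competition binding assay across a panel of 395 human kinases, including mutant forms. The read-out is kinase binding signal in the presence of test agent, expressed as inhibition relative to the control signal. This screen assessed noncovalent binding interactions.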

[8] = target: Tyrosine-protein kinase HCK (Homo sapiens) (UniProt P08631); experiment: Inhibition of human HCK assessed as remaining activity at 1 uM by ATP-competition binding assay relative to control; in short: as §2
[9] = target: Homeodomain-interacting protein kinase 4 (Homo sapiens) (UniProt Q8NE63); experiment: Inhibition of human HIPK4 assessed as remaining activity at 1 uM by ATP-competition binding assay relative to control; in short: as §2
[10] = target: Tyrosine-protein kinase JAK2 (Homo sapiens) (UniProt O60674); experiment: Inhibition of human JAK2 JH1 domain assessed as remaining activity at 1 uM by ATP-competition binding assay relative to control
In short: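 Compound at 1μM was screened in an ATP-site-dependent competition binding assay (KINOMEscan) against a 395-kinase human panel. Signal was expressed relative to control.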

[11] = tested on: Mast/stem cell growth factor receptor Kit (Homo sapiens), P10721 [D816V]; experiment: Inhibition of human KIT D816V mutant assessed as remaining activity at 1 uM by ATP-competition binding assay relative to control; in short: as §2
[12] = tested on: Mast/stem cell growth factor receptor Kit (Homo sapiens), P10721 [L576P]; experiment: Inhibition of human KIT L576P mutant assessed as remaining activity at 1 uM by ATP-competition binding assay relative to control; in short: as §2
[13] = target: Serine/threonine-protein kinase 3 (Homo sapiens) (UniProt Q13188); experiment: Inhibition of human MST2 assessed as remaining activity at 1 uM by ATP-competition binding assay relative to control; in short: as §2
[14] = target: Cyclin-dependent kinase 16 (Homo sapiens) (UniProt Q00536); experiment: Inhibition of human PCTK1 assessed as remaining activity at 1 uM by ATP-competition binding assay relative to control; in short: as §2
[15] = target: Serine/threonine-protein kinase pim-2 (Homo sapiens) (UniProt Q9P1W9); experiment: Inhibition of human PIM2 assessed as remaining activity at 1 uM by ATP-competition binding assay relative to control
In short: (§3)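 Single-concentration (1 μM) screen in an ATP-site-dependent competition binding assay (KINOMEscan, outsourced) covering 395 human kinases, mutants included. Non-covalent binding was read as the remaining signal relative to the control signal.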

[16] = target: Serine/threonine-protein kinase N2 (Homo sapiens) (UniProt Q16513); experiment: Inhibition of human PKN2 assessed as remaining activity at 1 uM by ATP-competition binding assay relative to control; in short: as §3
[17] = target: Serine/threonine-protein kinase PAK 6 (Homo sapiens) (UniProt Q9NQU5); experiment: Inhibition of human PAK6 assessed as remaining activity at 1 uM by ATP-competition binding assay relative to control; in short: as §2
[18] = target: RAF proto-oncogene serine/threonine-protein kinase (Homo sapiens) (UniProt P04049); experiment: Inhibition of human RAF1 assessed as remaining activity at 1 uM by ATP-competition binding assay relative to control; in short: as §3
[19] = target: SRSF protein kinase 3 (Homo sapiens) (UniProt Q9UPE1); experiment: Inhibition of human SRPK3 assessed as remaining activity at 1 uM by ATP-competition binding assay relative to control; in short: as §3
[20] = target: cGMP-dependent protein kinase 2 (Homo sapiens) (UniProt Q13237); experiment: Inhibition of human PRKG2 assessed as remaining activity at 1 uM by ATP-competition binding assay relative to control; in short: as §3
[21] = target: NT-3 growth factor receptor (Homo sapiens) (UniProt Q16288); experiment: Inhibition of human TRKC assessed as remaining activity at 1 uM by ATP-competition binding assay relative to control; in short: as §3
Splenocyte = experiment: In vivo inhibition of BCR signaling in female […] mouse assessed as change in phospho-S6 expression at 25 mg/kg, po administered and measured after stimulation with anti-IgM for 18 h by flow cytometry analysis; format: functional, organism-based
In short: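 Female C57BL/6 mice (5/group) received vehicle or 25 mg/kg drug by oral gavage at time zero, with spleens taken at time points from 3 to 24 h. Splenocytes were stimulated ex vivo with goat anti-mouse IgM at 10μg/mL for 18 h at 37°C in 5% CO2, then Fc-blocked and stained for CD19 plus CD69, CD86 or phospho-S6(S235/236), with 7-AAD to exclude dead cells. Read-out was flow cytometry on >5,000 gated CD19+ cells, compared with vehicle.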

[22] = Antitumor activity against human CLL mononuclear cells xenografted NSG mouse assessed as reduction in the phosphorylation of PLCgamma2 at 0.3 mg/ml preadministered with compound via drinking water and measured after 3 weeks by flow cytometry analysis relative to control; format: functional, CLL mononuclear cell; set-up: scale not given: the % may be the effect or the level left
In short: (§4)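 Primary CLL patient mononuclear cells (1 × 10^8 per mouse) engrafted into NSG mice on day 0 after busulfan priming on day −1. Vehicle or drug was given in drinking water from day −1. Mice were killed 3 weeks after engraftment; spleens homogenized, filtered and RBC-lysed; whole blood collected. Six patients, 2–5 mice per patient; paired t-test per patient.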

CLL mononuclear cell = experiment: Antileukemic activity against human CLL mononuclear cells xenografted NSG mouse assessed as reduction in splenic tumor burden at 0.3 mg/ml preadministered with compound via drinking water and measured after 3 weeks by flow cytometry analysis; format: functional, cell-based; in short: as §4
[23] = Antileukemic activity against human CLL mononuclear cells xenografted NSG mouse assessed as change in blood cells at 0.16 mg/ml preadministered with compound via drinking water and measured after 3 weeks by flow cytometry analysis relative to control; format: functional, CLL mononuclear cell; in short: as §4

Chain of Casein kinase I isoform gamma-2 (Homo sapiens) (P78368 whole entry, looked up, canonical isoform): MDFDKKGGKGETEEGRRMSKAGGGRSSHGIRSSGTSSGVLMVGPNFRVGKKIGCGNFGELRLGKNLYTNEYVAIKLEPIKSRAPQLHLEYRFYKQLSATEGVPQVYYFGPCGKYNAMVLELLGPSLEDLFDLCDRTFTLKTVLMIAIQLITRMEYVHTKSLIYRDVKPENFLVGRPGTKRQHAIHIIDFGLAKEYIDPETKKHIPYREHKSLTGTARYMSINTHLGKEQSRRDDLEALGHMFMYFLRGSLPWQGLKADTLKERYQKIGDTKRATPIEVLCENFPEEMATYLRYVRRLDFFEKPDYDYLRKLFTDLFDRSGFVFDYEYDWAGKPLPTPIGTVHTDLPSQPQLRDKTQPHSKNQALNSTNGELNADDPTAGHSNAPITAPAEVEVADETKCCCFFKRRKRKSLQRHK
Chain of Homeodomain-interacting protein kinase 4 (Homo sapiens) (Q8NE63 whole entry, the tested form may be a part): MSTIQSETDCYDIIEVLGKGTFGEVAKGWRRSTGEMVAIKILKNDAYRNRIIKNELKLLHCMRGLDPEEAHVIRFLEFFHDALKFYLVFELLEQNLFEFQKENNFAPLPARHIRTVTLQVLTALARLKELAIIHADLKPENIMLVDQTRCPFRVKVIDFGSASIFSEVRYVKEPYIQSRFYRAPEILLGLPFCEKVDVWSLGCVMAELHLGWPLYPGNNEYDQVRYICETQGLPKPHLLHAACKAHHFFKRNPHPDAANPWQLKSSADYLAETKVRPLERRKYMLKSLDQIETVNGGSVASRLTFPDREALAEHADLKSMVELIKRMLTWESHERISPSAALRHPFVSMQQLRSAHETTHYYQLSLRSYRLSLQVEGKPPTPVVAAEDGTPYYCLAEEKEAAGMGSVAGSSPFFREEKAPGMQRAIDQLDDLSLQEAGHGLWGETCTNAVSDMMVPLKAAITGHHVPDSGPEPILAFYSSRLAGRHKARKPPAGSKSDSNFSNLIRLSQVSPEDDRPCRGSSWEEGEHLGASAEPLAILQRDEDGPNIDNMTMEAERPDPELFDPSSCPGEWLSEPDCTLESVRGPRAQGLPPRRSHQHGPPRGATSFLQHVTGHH
Chain of Cyclin-dependent kinase 16 (Homo sapiens) (Q00536 whole entry): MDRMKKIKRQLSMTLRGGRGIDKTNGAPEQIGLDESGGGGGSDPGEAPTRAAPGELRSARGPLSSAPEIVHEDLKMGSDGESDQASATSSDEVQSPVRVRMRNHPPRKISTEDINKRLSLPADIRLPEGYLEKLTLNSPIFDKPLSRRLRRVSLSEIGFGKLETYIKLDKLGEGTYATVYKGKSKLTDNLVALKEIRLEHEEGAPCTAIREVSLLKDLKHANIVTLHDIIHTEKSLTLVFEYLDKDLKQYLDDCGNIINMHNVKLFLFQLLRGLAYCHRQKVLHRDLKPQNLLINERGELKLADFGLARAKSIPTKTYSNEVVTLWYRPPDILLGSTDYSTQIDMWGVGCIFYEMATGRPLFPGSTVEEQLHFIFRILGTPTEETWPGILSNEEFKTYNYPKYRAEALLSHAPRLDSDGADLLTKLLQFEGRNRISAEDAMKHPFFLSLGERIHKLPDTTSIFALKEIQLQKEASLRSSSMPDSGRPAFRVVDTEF
Chain of SRSF protein kinase 3 (Homo sapiens) (Q9UPE1 whole entry): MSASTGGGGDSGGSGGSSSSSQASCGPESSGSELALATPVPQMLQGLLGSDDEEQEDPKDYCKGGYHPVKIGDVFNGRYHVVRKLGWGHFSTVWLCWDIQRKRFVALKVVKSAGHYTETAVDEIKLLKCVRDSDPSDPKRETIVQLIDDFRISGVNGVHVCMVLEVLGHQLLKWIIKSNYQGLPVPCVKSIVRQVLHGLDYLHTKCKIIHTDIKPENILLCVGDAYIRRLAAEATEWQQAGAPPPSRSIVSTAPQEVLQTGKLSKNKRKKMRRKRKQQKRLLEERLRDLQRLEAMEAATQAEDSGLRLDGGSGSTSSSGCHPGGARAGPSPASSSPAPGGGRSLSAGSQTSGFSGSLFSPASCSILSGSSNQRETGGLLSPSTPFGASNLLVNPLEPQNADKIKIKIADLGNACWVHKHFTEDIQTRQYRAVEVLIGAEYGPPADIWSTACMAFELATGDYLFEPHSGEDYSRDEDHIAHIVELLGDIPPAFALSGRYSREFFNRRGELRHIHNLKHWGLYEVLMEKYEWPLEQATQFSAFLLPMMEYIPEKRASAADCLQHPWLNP
Chain of Calcium/calmodulin-dependent protein kinase type IV (Homo sapiens) (Q16566 whole entry): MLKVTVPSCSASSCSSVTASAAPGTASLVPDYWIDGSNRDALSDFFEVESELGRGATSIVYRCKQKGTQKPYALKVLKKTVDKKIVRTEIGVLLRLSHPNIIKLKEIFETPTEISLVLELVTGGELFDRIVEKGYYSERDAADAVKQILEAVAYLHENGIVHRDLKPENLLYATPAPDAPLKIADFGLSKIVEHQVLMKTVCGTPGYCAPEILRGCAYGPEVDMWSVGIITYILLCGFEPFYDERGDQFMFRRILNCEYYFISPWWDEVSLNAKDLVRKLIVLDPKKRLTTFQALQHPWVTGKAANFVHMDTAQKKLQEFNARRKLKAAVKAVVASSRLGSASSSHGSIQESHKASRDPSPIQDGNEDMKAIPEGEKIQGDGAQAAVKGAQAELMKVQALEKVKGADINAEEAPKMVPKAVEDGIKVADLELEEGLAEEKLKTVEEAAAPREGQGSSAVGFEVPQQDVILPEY
Chain of Tyrosine-protein kinase JAK2 (Homo sapiens) (O60674 whole entry, the tested form may be a part): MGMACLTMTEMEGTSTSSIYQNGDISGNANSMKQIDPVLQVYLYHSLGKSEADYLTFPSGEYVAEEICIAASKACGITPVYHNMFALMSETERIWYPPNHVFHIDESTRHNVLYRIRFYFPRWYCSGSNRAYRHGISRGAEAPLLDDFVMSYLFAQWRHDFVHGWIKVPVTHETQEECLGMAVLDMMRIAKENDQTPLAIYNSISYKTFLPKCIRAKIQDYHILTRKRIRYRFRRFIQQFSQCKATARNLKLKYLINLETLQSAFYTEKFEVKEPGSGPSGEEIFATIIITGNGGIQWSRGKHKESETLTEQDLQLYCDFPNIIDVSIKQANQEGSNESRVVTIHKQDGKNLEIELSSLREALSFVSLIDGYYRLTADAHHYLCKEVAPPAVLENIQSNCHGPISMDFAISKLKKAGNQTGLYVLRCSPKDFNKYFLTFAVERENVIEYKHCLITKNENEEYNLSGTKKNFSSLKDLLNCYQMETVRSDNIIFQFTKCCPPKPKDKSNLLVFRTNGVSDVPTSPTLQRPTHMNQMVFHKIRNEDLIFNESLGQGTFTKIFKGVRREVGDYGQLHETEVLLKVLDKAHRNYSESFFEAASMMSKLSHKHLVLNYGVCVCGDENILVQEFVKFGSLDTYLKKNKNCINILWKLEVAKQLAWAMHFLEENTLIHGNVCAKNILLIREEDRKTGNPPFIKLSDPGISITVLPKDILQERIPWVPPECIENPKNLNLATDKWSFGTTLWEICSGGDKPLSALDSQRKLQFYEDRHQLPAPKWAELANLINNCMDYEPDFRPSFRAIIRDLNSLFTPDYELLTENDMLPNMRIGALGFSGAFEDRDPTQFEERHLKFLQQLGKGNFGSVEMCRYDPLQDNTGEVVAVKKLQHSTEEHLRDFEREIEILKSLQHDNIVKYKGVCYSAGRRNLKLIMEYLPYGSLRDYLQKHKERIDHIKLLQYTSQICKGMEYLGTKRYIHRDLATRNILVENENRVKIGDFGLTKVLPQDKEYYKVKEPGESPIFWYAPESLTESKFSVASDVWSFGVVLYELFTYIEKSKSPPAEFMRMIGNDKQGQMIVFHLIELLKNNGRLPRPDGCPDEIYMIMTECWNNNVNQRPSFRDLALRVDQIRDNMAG
Chain of Macrophage colony-stimulating factor 1 receptor (Homo sapiens) (P07333 whole entry, canonical isoform): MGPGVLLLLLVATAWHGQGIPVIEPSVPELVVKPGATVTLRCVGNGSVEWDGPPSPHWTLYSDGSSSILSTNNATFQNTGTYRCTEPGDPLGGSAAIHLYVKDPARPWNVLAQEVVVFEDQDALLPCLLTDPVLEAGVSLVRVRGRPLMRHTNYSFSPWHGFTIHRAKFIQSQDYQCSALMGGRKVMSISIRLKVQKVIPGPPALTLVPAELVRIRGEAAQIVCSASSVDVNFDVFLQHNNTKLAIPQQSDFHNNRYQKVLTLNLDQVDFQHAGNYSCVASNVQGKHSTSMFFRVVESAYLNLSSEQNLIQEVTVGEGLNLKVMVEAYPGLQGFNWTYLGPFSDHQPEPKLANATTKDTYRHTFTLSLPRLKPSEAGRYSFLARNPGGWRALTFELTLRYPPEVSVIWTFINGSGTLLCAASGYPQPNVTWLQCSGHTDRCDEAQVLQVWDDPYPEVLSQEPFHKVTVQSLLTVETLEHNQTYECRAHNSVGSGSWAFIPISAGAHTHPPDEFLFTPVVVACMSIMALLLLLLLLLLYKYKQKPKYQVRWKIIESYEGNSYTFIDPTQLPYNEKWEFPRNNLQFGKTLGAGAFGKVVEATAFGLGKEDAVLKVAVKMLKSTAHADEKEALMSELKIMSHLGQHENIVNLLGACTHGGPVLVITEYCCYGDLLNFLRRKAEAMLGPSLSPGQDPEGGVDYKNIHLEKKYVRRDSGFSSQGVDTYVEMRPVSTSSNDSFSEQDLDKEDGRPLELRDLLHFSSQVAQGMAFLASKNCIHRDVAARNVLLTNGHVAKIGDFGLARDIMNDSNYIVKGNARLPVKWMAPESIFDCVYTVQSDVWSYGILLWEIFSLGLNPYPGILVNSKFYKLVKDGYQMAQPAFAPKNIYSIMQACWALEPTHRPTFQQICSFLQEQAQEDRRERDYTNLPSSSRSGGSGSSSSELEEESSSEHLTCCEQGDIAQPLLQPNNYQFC
Chain of Serine/threonine-protein kinase pim-2 (Homo sapiens) (Q9P1W9 whole entry, looked up): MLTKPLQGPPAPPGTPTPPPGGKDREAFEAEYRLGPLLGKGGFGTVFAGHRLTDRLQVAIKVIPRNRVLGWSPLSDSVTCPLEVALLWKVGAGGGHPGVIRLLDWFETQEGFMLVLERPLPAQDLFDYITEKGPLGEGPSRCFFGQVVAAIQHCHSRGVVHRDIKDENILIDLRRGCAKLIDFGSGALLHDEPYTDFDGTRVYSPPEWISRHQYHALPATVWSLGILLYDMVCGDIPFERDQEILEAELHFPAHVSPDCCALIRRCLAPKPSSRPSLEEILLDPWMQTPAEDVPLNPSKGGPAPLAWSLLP

SMILES: CC#CC(=O)N1CCC[C@H]1c1nc(-c2ccc(C(=O)Nc3ccccn3)cc2)c2c(N)nccn12 [ACALABRUTINIB]
- Activity [1]: 88%
- Activity [2]: 98%
- Activity [3]: 91%
- Activity [4]: 93%
- Activity [5]: 84%
- Activity [6]: 82%
- Activity [7]: 77%
- Activity [8]: 62%
- Activity [9]: 88%
- Activity [10]: 81%
- Activity [11]: 83%
- Activity [12]: 63%
- Activity [13]: 65%
- Activity [14]: 100%
- Activity [15]: 79%
- Activity [16]: 86%
- Activity [17]: 94%
- Activity [18]: 77%
- Activity [19]: 93%
- Activity [20]: 95%
- Activity [21]: 99%
- Activity (Splenocyte): Active
- Activity [22]: 68%
- Activity (CLL mononuclear cell): Active
- Activity [23]: 76%
